This note sets out measurements from ChEMBL document CHEMBL1139323, “Radiosynthesis, in vitro and in vivo evaluation of 123I-labeled anandamide analogues for mapping brain FAAH” (Bioorg Med Chem, 2009).

The nature of series [1]: Drug uptake in NMRI mouse large intestine at 4 to 5 uCi, iv after 10 mins post injection. In kind it is ADME, organism-based. The note with it: in vivo. In short, it runs like this: (§1)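 Adult male NMRI mice (20–25 g) given 4–5 µCi of 123I-tracer iv via tail vein in ethanol/saline (8:92). Killed by cervical dislocation under isoflurane at set times, n = 3 per time point. Organs removed and weighed, radioactivity gamma-counted. Uptake expressed as %ID/g tissue ± SD.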

A short description of series [2]: Drug uptake in NMRI mouse small intestine at 4 to 5 uCi, iv after 10 mins post injection. The series is classed as ADME, organism-based. Conditions: in vivo; call rule not given here. In short, it runs like this: as §1
Series [3] concerns Stomach. Briefly: Drug uptake in NMRI mouse stomach at 4 to 5 uCi, iv after 1 hr post injection. The series is classed as ADME, organism-based. The note with it: in vivo. In short, it runs like this: as §1
The subject of series [4] is Brain. Briefly: Drug uptake in NMRI mouse brain at 4 to 5 uCi, iv after 3 mins post injection. The series is classed as ADME, organism-based. The note with it: in vivo, 0.05 h. In short, it runs like this: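 Adult male NMRI mice (20–25 g) given 4–5 µCi radiotracer iv via tail vein in 200 µl ethanol/saline (8:92). Killed by cervical dislocation under isoflurane at set times after injection, n = 3 per time point. Brain removed and weighed, radioactivity gamma-counted. Uptake given as %ID/g tissue ± SD.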

For series [5], the system named is Stomach. Briefly: Drug uptake in NMRI mouse stomach at 4 to 5 uCi, iv after 1 min post injection. The series is classed as ADME, organism-based. The note with it: in vivo. In short, it runs like this: as §1
Series [6] has as its system Brain. Nature of the series: Stability in NMRI mouse brain at 3 uCi. In kind it is ADME, tissue-based. An outline of the steps: (§2)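 Brain and EDTA plasma from three male NMRI mice, kept on ice, spiked ex vivo with 3 µCi 123I-tracer. Extracted with acetonitrile and centrifuged; supernatant and pellet gamma-counted for extraction efficiency. Supernatant analysed by radio-TLC (silica, hexane/ethyl acetate 4:6) and C18 HPLC (acetonitrile/water/formic acid 80:20:0.1), fractions gamma-counted.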

For the next series, the system named is Plasma. Nature of the series: Stability in NMRI mouse plasma at 3 uCi. In kind it is ADME, cell-free. In short, it runs like this: as §2
In series [7] the target is T1, Fatty-acid amide hydrolase 1 (Rattus norvegicus, UniProt P97612).
T1 sequence (P97612 whole entry): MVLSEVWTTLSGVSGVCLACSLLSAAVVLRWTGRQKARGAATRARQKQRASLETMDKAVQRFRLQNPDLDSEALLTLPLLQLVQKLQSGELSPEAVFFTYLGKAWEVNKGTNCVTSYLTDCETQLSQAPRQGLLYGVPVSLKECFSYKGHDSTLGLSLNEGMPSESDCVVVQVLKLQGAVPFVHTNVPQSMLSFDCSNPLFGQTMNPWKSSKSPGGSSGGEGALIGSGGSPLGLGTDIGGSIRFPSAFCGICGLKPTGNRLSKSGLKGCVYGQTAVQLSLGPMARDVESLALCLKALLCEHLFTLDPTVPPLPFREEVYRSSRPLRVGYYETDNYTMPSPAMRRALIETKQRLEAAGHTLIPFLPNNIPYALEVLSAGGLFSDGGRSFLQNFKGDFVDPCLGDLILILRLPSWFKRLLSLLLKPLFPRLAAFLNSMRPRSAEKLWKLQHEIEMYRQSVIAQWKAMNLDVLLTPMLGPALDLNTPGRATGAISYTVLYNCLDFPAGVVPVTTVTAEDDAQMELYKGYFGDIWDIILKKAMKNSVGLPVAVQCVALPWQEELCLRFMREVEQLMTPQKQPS
Briefly: Inhibition of rat recombinant FAAH assessed as [3H]AEA hydrolysis. An outline of the steps: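 Recombinant rat FAAH fused to maltose binding protein, 1.2 µg per assay, in 10 mM Tris-HCl pH 7.6 with 1 mM EDTA. Test compound at ten concentrations (5 µM–1.5 nM), no preincubation. [3H]-AEA added at 2 µM final, 10 min at 37 °C. Stopped with chloroform/methanol; [3H]-ethanolamine in aqueous phase counted by scintillation. Three experiments; sigmoidal variable-slope fit of % control.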

Series [8] has as its target T1, Fatty-acid amide hydrolase 1. Nature of the series: Inhibition of rat recombinant FAAH assessed as [3H]AEA hydrolysis preincubated 60 mins before [3H]AEA substrate addition. In short, it runs like this: (§3)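 Recombinant MBP-rat FAAH (1.2 µg/assay) in 10 mM Tris-HCl pH 7.6, 1 mM EDTA. Compound used at levels giving 20%, 50% and 80% inhibition and preincubated with enzyme for 15, 30 or 60 min. 2 µM [3H]-AEA then added, 10 min at 37 °C. Aqueous [3H]-ethanolamine counted by scintillation; IC50 by sigmoidal variable-slope fit.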

For series [9] the target is unchanged. Briefly: Inhibition of rat recombinant FAAH assessed as [3H]AEA hydrolysis preincubated 15 mins before [3H]AEA substrate addition. In short, it runs like this: as §3
Series [10] has the same target. Nature of the series: Inhibition of rat recombinant FAAH assessed as [3H]AEA hydrolysis preincubated before [3H]AEA substrate addition. In short, it runs like this:
as §3

Another series is filed under the species Mus musculus. Briefly: Stability in NMRI mouse by HPLC. The note with it: in vivo. The series is classed as ADME, organism-based. An outline of the steps: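 Three male mice injected with about 200 µCi 123I-tracer in ethanol/saline (8:92) and killed at 3 min. Plasma and brain extracted with acetonitrile and centrifuged. Supernatant run on C18 HPLC (acetonitrile/water/formic acid 80:20:0.1, 6 ml/min); 0.5-min fractions gamma-counted, plus radio-TLC.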

Series [11] has as its target T1, Fatty-acid amide hydrolase 1. Nature of the series: Inhibition of rat recombinant FAAH assessed as [3H]AEA hydrolysis preincubated 30 mins before [3H]AEA substrate addition. An outline of the steps: as §3
Series [12] concerns Brain. Briefly: Drug uptake in NMRI mouse brain at 4 to 5 uCi, iv after 10 mins post injection. The series is classed as ADME, organism-based. Conditions: in vivo. In short, it runs like this: as §1

The structures appear in SMILES notation.

Regarding `CCCCC/C=C\C/C=C\CCCCCCCC(=O)NCC[123I]`, the Drug uptake in series [1] is given as 1.33 % ID/g; in series [2], 1.84 % ID/g; in the series with Stomach [3] it was 24.57 % ID/g; in the series on Brain [4], 1.23 % ID/g; in the series on Stomach [5], 2.58 % ID/g. For the same compound, the Stability in the series with Brain [6] and in the series on Plasma was 94% throughout.

With `CCCCC/C=C\C/C=C\CCCCCCCC(=O)NCCI`, the IC50 in [7] (read-out: IC50) worked out at 5.78 µM; in [8] it was 7.33 µM; in [9], 6.66 µM; in series [10], 6.2 µM; in series [11] it was 7.64 µM. For the same compound, the result in the series filed under Mus musculus was Active.

Take `CCCCC/C=C\C/C=C\C/C=C\C/C=C\CCCC(=O)NCC[123I]`: the Drug uptake amounted to 1.04 % ID/g in [1]; 1.46 % ID/g in series [2]; 17.74 % ID/g with Stomach [3]; 3.1 % ID/g in the series on Stomach [5]; 0.579 % ID/g in the series on Brain [12]. Also, the Stability in the series on Brain [6] was 89%; with Plasma, 92%.

Consider `CCCCC/C=C\C/C=C\C/C=C\C/C=C\CCCC(=O)NCCI`, for which the IC50 is 3.14 µM in series [7] (read-out: IC50); 10.1 µM in series [8]; 7.93 µM in [9]; 4.31 µM in series [10]; 9.89 µM in series [11]. The outcome in the series listed under Mus musculus was Active.

As to `CCCCC/C=C\C/C=C\CCCCCCCC(=O)NCCO` [LINOLEOYLETHANOLAMIDE], the IC50 in series [7] (read-out: IC50) is 7.58 µM; in [7] (read-out: pIC50 (converted)) it was 7.59 µM.
